Data: ChEMBL document CHEMBL4033636, “Identification of selective inhibitors of sphingosine kinases 1 and 2 through a structure-activity relationship study of 4-epi-jaspine B” (Bioorg Med Chem, 2017)

Each compound was assayed against T1, Sphingosine kinase 2 (Homo sapiens, UniProt Q9NRA0) (assay: Inhibition of recombinant human SphK2 using NBD-sphingosine as substrate after 2 hrs in presence of ATP by HPLC method).
T1 sequence (Q9NRA0 whole entry): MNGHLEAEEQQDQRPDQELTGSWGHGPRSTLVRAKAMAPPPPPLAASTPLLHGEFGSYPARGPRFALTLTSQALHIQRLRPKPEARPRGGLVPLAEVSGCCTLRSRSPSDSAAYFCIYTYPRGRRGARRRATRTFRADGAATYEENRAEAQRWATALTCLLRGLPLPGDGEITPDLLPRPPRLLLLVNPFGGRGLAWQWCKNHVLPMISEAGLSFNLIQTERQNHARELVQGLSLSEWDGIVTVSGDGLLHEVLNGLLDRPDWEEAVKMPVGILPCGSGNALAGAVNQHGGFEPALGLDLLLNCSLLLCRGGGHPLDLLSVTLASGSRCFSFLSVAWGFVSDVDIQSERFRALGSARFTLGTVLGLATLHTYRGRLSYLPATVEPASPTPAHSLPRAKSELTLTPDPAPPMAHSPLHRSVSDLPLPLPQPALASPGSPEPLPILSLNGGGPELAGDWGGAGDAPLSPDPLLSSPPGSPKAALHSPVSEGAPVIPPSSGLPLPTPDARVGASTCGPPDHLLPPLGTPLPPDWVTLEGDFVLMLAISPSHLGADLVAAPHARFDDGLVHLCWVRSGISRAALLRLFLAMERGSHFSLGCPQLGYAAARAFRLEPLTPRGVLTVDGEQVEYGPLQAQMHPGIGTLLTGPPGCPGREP

| IC50 [nM] | SMILES |
| --- | --- |
| > 100000 | CC(=O)N(C1=C(Cl)C(=O)c2ccccc2C1=O)C1CCCCC1 |
| 60000 | O=C(NCc1ccncc1)C12CC3CC(C1)CC(c1ccc(Cl)cc1)(C3)C2 [ABC-294640] |

What follows are compounds tested against T2, Sphingosine kinase 1 (Homo sapiens, UniProt Q9NYA1) (assay: Inhibition of recombinant human SphK1 using NBD-sphingosine as substrate after 2 hrs in presence of ATP by HPLC method).
T2 sequence (Q9NYA1 whole entry): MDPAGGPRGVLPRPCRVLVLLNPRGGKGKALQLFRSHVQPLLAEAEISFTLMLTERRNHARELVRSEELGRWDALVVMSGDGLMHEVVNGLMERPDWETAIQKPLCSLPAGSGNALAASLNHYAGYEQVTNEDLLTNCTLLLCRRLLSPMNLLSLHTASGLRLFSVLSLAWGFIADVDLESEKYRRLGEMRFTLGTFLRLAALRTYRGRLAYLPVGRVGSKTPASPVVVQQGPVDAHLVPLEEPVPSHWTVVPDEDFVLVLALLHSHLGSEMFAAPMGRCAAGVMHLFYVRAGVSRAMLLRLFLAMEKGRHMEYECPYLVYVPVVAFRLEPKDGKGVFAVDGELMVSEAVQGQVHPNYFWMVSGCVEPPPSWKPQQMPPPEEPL

| IC50 [nM] | SMILES |
| --- | --- |
| 2000 | CC(=O)N(C1=C(Cl)C(=O)c2ccccc2C1=O)C1CCCCC1 |
| > 100000 | O=C(NCc1ccncc1)C12CC3CC(C1)CC(c1ccc(Cl)cc1)(C3)C2 [ABC-294640] |

These compounds were tested against T2, Sphingosine kinase 1 (assay: Inhibition of recombinant human SphK1 expressed in baculovirus infected sf9 cells using D-erythro-sphingosine as substrate in presence of [gamma-33P]ATP by scintillation counting method).

| Ki [nM] | SMILES |
| --- | --- |
| 40 | CCCCCCCCCCCCc1ccc(-c2noc(C3(C(=N)N)CC3)n2)cc1 |

What follows are compounds tested against T3, Sphingosine kinase 2 (Mus musculus, UniProt Q9JIA7) (assay: Inhibition of recombinant mouse SphK2 expressed in baculovirus infected sf9 cells using D-erythro-sphingosine as substrate in presence of [gamma-33P]ATP by scintillation counting method).
T3 sequence (Q9JIA7 whole entry): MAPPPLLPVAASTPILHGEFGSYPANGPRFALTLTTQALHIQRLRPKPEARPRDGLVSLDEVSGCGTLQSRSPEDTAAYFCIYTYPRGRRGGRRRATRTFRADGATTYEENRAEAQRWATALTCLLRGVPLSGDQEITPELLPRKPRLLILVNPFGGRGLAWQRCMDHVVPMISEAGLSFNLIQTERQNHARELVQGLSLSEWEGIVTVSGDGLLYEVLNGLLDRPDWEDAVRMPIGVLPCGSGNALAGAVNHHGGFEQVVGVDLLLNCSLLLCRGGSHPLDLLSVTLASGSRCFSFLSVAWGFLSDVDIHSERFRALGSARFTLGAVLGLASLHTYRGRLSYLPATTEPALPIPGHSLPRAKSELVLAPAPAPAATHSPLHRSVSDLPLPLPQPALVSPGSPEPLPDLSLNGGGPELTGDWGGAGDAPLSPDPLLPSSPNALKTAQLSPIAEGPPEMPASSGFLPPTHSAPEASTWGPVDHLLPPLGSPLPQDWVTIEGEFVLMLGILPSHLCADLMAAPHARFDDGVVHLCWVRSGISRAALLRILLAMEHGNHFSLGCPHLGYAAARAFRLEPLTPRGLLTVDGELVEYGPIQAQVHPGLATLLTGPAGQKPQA

| Ki [nM] | SMILES |
| --- | --- |
| 14100 | CCCCCCCCCCCCc1ccc(-c2noc(C3(C(=N)N)CC3)n2)cc1 |

Each compound was assayed against T2, Sphingosine kinase 1 (assay: Inhibition of recombinant N-terminal GST-tagged human SphK1 (1 to 384 residues) expressed in baculovirus expression system using sphingosine as substrate after 1 hr in presence of ATP by off-chip mobility shift assay).
Summary of the method: (§1)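 GST-fusion kinases purified on glutathione sepharose. Compounds in DMSO diluted fourfold into 20 mM HEPES pH 7.5, 0.01% Triton X-100, 2 mM DTT. Reaction: 1 µM sphingosine, 5 mM MgCl2, ATP 25 µM (SphK1) or 600 µM (SphK2), room temperature 1 h, n = 2. Read-out: P/(P+S) from electrophoretic peak heights. […] IC50 fitted.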

| IC50 [nM] | SMILES |
| --- | --- |
| 820 to 1100 | CCCCCCCCCCCCCC[C@@H]1OC[C@@H](N)[C@@H]1O |
| 880 | CCCCCCCCCCCCc1ccc(CC[C@@H]2OC[C@@H](N)[C@@H]2O)cc1 |
| 16000 | CCCCCCCCc1cccc(CC[C@@H]2OC[C@@H](N)[C@@H]2O)c1 |
| 710 | CC(C)COCCCCCCCCCCC[C@@H]1OC[C@@H](N)[C@@H]1O |
| > 30000 | CCCCCCc1ccc(CC[C@@H]2OC[C@@H](N)[C@@H]2O)cc1 |
| 220 | N[C@@H]1CO[C@@H](CCCCCCCCCCOCC2CCCCC2)[C@H]1O |
| 380 | N[C@@H]1CO[C@@H](CCCCCCCCCCCOCC2CCCCC2)[C@H]1O |
| > 30000 | CCCCCCCCCOCCCC[C@@H]1OC[C@@H](N)[C@@H]1O |
| > 30000 | CCCCCCCc1cccc(CC[C@@H]2OC[C@@H](N)[C@@H]2O)c1 |
| 1100 | CCCCCCCCCCCCCC[C@@H]1OC[C@@H](NC(=N)N)[C@@H]1O |
| 420 | CCCCCCCCCCc1ccc(CC[C@@H]2OC[C@@H](N)[C@@H]2O)cc1 |
| > 30000 | CCCCCCCCCCCCCC[C@@H]1OC[C@@H](NC(C)=O)[C@@H]1O |
| > 30000 | CCCCCCCCCCCCCCc1ccc(CC[C@@H]2OC[C@@H](N)[C@@H]2O)cc1 |
| 12000 | CCCCCCCCCc1cccc(CC[C@@H]2OC[C@@H](N)[C@@H]2O)c1 |
| 2800 | N[C@@H]1CO[C@@H](CCCCCCCCOCC2CCCCC2)[C@H]1O |
| 3100 | CCCCCCCCCCCCCC[C@@H]1OC[C@@H](NC(C)=N)[C@@H]1O |
| 1400 | CCCCCCCCc1ccc(CC[C@@H]2OC[C@@H](N)[C@@H]2O)cc1 |
| 670 | N[C@@H]1CO[C@@H](CCCCCCCCCOCC2CCCCC2)[C@H]1O |
| 9600 | CCCCCCCOCCCCCC[C@@H]1OC[C@@H](N)[C@@H]1O |
| > 30000 | CCCCCCCCc1ccccc1CC[C@@H]1OC[C@@H](N)[C@@H]1O |
| 4000 | CCCCCCCCCCCCCC[C@@H]1OC[C@@H](N)[C@@H]1OC |

Each compound was assayed against T2, Sphingosine kinase 1 (assay: Inhibition of human SphK1 using sphingosine as substrate after 15 to 20 mins in presence of [gamma-32P]ATP by Cerenkov counting method).

| IC50 [nM] | SMILES |
| --- | --- |
| > 50000 | CCCCCCCCc1ccc(CC[C@@](N)(CO)COC)cc1 |

What follows are compounds tested against T1, Sphingosine kinase 2 (assay: Inhibition of human SphK2 using sphingosine as substrate after 15 to 20 mins in presence of [gamma-32P]ATP by Cerenkov counting method).

| IC50 [nM] | SMILES |
| --- | --- |
| 27000 | CCCCCCCCc1ccc(CC[C@@](N)(CO)COC)cc1 |

Each compound was assayed against T1, Sphingosine kinase 2 (assay: Inhibition of recombinant N-terminal GST-tagged human SphK2 (1 to 618 residues) expressed in baculovirus expression system using sphingosine as substrate after 1 hr in presence of ATP by off-chip mobility shift assay).
Summary of the method: as §1

| IC50 [nM] | SMILES |
| --- | --- |
| 600 to 740 | CCCCCCCCCCCCCC[C@@H]1OC[C@@H](N)[C@@H]1O |
| 21000 | CCCCCCCCCCCCc1ccc(CC[C@@H]2OC[C@@H](N)[C@@H]2O)cc1 |
| 2100 | CCCCCCCCc1cccc(CC[C@@H]2OC[C@@H](N)[C@@H]2O)c1 |
| 840 | CC(C)COCCCCCCCCCCC[C@@H]1OC[C@@H](N)[C@@H]1O |
| 8300 | CCCCCCc1ccc(CC[C@@H]2OC[C@@H](N)[C@@H]2O)cc1 |
| 240 | N[C@@H]1CO[C@@H](CCCCCCCCCCOCC2CCCCC2)[C@H]1O |
| 780 | N[C@@H]1CO[C@@H](CCCCCCCCCCCOCC2CCCCC2)[C@H]1O |
| > 30000 | CCCCCCCCCOCCCC[C@@H]1OC[C@@H](N)[C@@H]1O |
| 2200 | CCCCCCCc1cccc(CC[C@@H]2OC[C@@H](N)[C@@H]2O)c1 |
| 1900 | CCCCCCCCCCCCCC[C@@H]1OC[C@@H](NC(=N)N)[C@@H]1O |
| 670 | CCCCCCCCCCc1ccc(CC[C@@H]2OC[C@@H](N)[C@@H]2O)cc1 |
| > 30000 | CCCCCCCCCCCCCC[C@@H]1OC[C@@H](NC(C)=O)[C@@H]1O |
| > 30000 | CCCCCCCCCCCCCCc1ccc(CC[C@@H]2OC[C@@H](N)[C@@H]2O)cc1 |
| 1700 | CCCCCCCCCc1cccc(CC[C@@H]2OC[C@@H](N)[C@@H]2O)c1 |
| 1300 | N[C@@H]1CO[C@@H](CCCCCCCCOCC2CCCCC2)[C@H]1O |
| 9400 | CCCCCCCCCCCCCC[C@@H]1OC[C@@H](NC(C)=N)[C@@H]1O |
| 560 | CCCCCCCCc1ccc(CC[C@@H]2OC[C@@H](N)[C@@H]2O)cc1 |
| 460 | N[C@@H]1CO[C@@H](CCCCCCCCCOCC2CCCCC2)[C@H]1O |
| 3900 | CCCCCCCOCCCCCC[C@@H]1OC[C@@H](N)[C@@H]1O |
| > 30000 | CCCCCCCCc1ccccc1CC[C@@H]1OC[C@@H](N)[C@@H]1O |
| > 30000 | CCCCCCCCCCCCCC[C@@H]1OC[C@@H](N)[C@@H]1OC |

What follows are compounds tested against T2, Sphingosine kinase 1 (assay: Inhibition of human SphK1 using sphingosine as substrate in presence of [gamma-32P]ATP).

| IC50 [nM] | SMILES |
| --- | --- |
| > 10000 | CCCCOc1ccc(CC/C=C2\SC(=O)N(CCN)C2=O)cc1 |
